The full list was thinned out, with hits kept by preference.
A1 apoptosis 2 = blocks A1, raising caspase activity. 24,000 tested, under 10 active. MEF A1-2A-BIM cells, caspase-Glo luminescence, 3 h; percent of clofoctol response, DMSO zero. caspase activation, % (test concentration not listed); in the data active = caspase activation above about 5.9%
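System: mouse embryonic fibroblasts co-expressing A1 and BIM (A1-2A-BIM), primed for A1 dependence; amount: 2500 cells/well; doses: 50 nL pinned compound; schedule: cells settled overnight, compound exposure 3 h at 37 °C, 5% CO2; detection: Caspase-Glo 3/7 luminescence, 1 h at room temperature; read-out: Caspase-3/7 activation, seen as rise in luminescence signal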
INS-1E rescue = preserves ATP levels in cytokine-treated INS-1E cells | INS-1E cytokine-induced death, ATP luminescence, 48 h; normalised: neutral wells 0, positive control 100 | AID 488910 | protection from cytokine-induced ATP loss, % at 10 µM | 0.1% of 20,000 active;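 active = mean replicate protection from cytokine-induced ATP loss at least 50% and at least 75% of replicates each reaching 50%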
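assay system = INS-1E rat insulinoma cells | amount = 8000 cells per well | medium = phenol-red-free RPMI with 5% fetal bovine serum | doses = one compound concentration, pin transfer | timing = 48 h cytokine plus compound treatment, 10 min reagent incubation | also added = IL-1β, TNF-α and IFN-γ cytokine mix | signal = CellTiter-Glo luminescence measuring cellular ATP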
T cruzi intra = inhibitors of intracellular Trypanosoma cruzi; intracellular Trypanosoma cruzi in host cells, plate reader; activity score (inhibition), % at 5.01 µM; 4.9% of 22,000 active; in the data active = activity score above about 55%;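 note: parasites and compound incubated about four days before reading; 0% = median of neutral control wells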
* = called active by the depositor; ? = inconclusive; nt = no result shown.

SMILES	A1 apoptosis 2	INS-1E rescue	T cruzi intra
CNC[C@@H]1OCCCC[C@H](C)Oc2ccc(NS(=O)(=O)c3c(C)noc3C)cc2C(=O)N([C@@H](C)CO)C[C@@H]1C	0	nt	nt
C[C@H]1CN([C@@H](C)CO)C(=O)c2cc(NS(=O)(=O)c3ccc(Cl)cc3)ccc2O[C@H]1CN(C)Cc1ccc(C(F)(F)F)cc1	-1	nt	nt
COc1ccc(CN(C)C[C@H]2OCCCC[C@H](C)Oc3ccc(NC(=O)Nc4ccc(C(F)(F)F)cc4)cc3C(=O)N([C@H](C)CO)C[C@@H]2C)cc1	1	nt	nt
Cc1ccc(S(=O)(=O)N(C)C[C@@H]2Oc3ccc(NC(=O)Nc4ccc(C(F)(F)F)cc4)cc3CC(=O)N([C@@H](C)CO)C[C@@H]2C)cc1	nt	-57	?
Cc1noc(C)c1NC(=O)Nc1cccc2c1O[C@@H](CN(C)C(=O)NC1CCCCC1)[C@H](C)CN([C@@H](C)CO)C2=O	0	7	-5
C[C@@H]1CCCCO[C@@H](CN(C)C(=O)Nc2ccc(C(F)(F)F)cc2)[C@@H](C)CN([C@H](C)CO)C(=O)c2cc(NC(=O)Nc3ccccc3)ccc2O1	0	-6	64*
C[C@H](CO)N1C[C@H](C)[C@@H](CN(C)Cc2ccc(C(F)(F)F)cc2)Oc2c(NS(=O)(=O)c3ccccc3)cccc2C1=O	nt	2	66*
COc1ccc(S(=O)(=O)Nc2ccc3c(c2)C(=O)N([C@H](C)CO)C[C@H](C)[C@@H](CN(C)Cc2ccc(Cl)c(Cl)c2)OCCCC[C@@H](C)O3)cc1	-1	-69	73*
C[C@@H]1CN([C@@H](C)CO)C(=O)c2cc(NC(=O)Nc3cccc4ccccc34)ccc2O[C@@H]1CN(C)Cc1ccc(Oc2ccccc2)cc1	0	-57	57*
C[C@@H]1CN([C@H](C)CO)C(=O)c2cc(NS(=O)(=O)c3ccc(F)cc3)ccc2O[C@@H](C)CCCCO[C@H]1CN(C)Cc1ccc(C(F)(F)F)cc1	2	nt	nt
O=C(N/N=C/c1ccc(I)cc1)c1ccccc1O	-8	-8	-20
C[C@@H]1CN([C@@H](C)CO)C(=O)Cc2cc(NC(=O)Cc3ccccc3)ccc2O[C@H]1CN(C)Cc1ccc(-c2ccccc2)cc1	1	nt	nt
CC(C)NC(=O)Nc1cccc2c1O[C@H](CN(C)S(=O)(=O)c1ccc(Cl)cc1)[C@@H](C)CN([C@@H](C)CO)C2=O	nt	8	5
C[C@H]1CN([C@@H](C)CO)C(=O)Cc2cc(NS(=O)(=O)c3cccs3)ccc2O[C@H]1CN(C)Cc1ccc(C(=O)Nc2ccccc2N)cc1	1	23	68*
COc1ccc(S(=O)(=O)Nc2ccc3c(c2)C(=O)N([C@H](C)CO)C[C@@H](C)[C@H](CN(C)Cc2ccc(C(F)(F)F)cc2)OCCCC[C@@H](C)O3)cc1	0	nt	nt
COc1ccc(S(=O)(=O)Nc2ccc3c(c2)C(=O)N([C@H](C)CO)C[C@H](C)[C@H](CN(C)Cc2ccc(C(F)(F)F)cc2)OCCCC[C@@H](C)O3)cc1	nt	1	65*
C[C@@H]1CN([C@H](C)CO)C(=O)Cc2cc(NC(=O)Nc3cccc4ccccc34)ccc2O[C@@H]1CN(C)C(=O)Nc1ccc(C(F)(F)F)cc1	nt	-6	26
Cc1noc(C)c1NC(=O)N(C)C[C@H]1OCCCC[C@H](C)Oc2ccc(NC(=O)Nc3cccc4ccccc34)cc2C(=O)N([C@H](C)CO)C[C@@H]1C	-1	nt	nt
O=C1O[C@@H](c2ccccc2)[C@@H](c2ccccc2)N2[C@@H](c3ccccc3OCCO)[C@]3(C(=O)Nc4ccccc43)[C@@H](C(=O)NC[C@H](O)c3ccccc3)[C@H]12	0	nt	nt
C[C@H]1CN([C@@H](C)CO)C(=O)c2cc(NC(=O)NC3CCCCC3)ccc2O[C@@H]1CN(C)C(=O)Nc1ccc(F)cc1	0	4	-7
O=C(CCCCCC(=O)N/N=C/c1ccccc1O)NO	0	nt	nt
C[C@H](CO)N1C[C@H](C)[C@H](CN(C)Cc2ccc(C(=O)Nc3ccccc3N)cc2)Oc2ccc(NC(=O)Nc3ccc(F)cc3)cc2CC1=O	nt	31	66*
C[C@H]1CN([C@@H](C)CO)C(=O)Cc2cc(NS(C)(=O)=O)ccc2O[C@@H]1CN(C)Cc1ccc(C(=O)O)cc1	1	2	-11
COc1ccc(NC(=O)Nc2ccc3c(c2)CC(=O)N([C@H](C)CO)C[C@@H](C)[C@@H](CN(C)Cc2ccc(Cl)c(Cl)c2)O3)cc1	2	-53	74*
O=C(CCCCCCC(=O)N/N=C\c1ccc(O)c2ccccc12)NO	0	151*	14

Source: PubChem BioAssay (Broad Institute)
